Data: ChEMBL document CHEMBL1949601, “γ-Carbolines: a novel class of cannabinoid agonists with high aqueous solubility and restricted CNS penetration” (Bioorg Med Chem Lett, 2012)
Values after ≈ are worked out from the molar mass of the structure shown.

What was measured:
Cannabinoid receptor 1 [1] = biological target: T1, Cannabinoid receptor 1 (Homo sapiens, UniProt P21554); assay: Displacement of [3H]-CP55,940 from human CB1 receptor expressed in HEK293 cells; type: cell-based
Cannabinoid receptor 1 [2] = biological target: T1, Cannabinoid receptor 1; assay: Agonist activity at human CB1 receptor expressed in HEK293 EBNA cells by [35S]GTPgamma binding assay; type: functional, cell-based
[3] = Metabolic stability in human liver microsomes; type: ADME, Microsome; conditions: read-out: Stability
[4] = biological target: Voltage-gated inwardly rectifying potassium channel KCNH2 (Homo sapiens, UniProt Q12809); assay: Inhibition of human Erg by voltage ion flux electrophysiological assay
[5] = Dissociation constant, pKa of the compound; type: physicochemical
Cannabinoid receptor 2 = Cannabinoid receptor 2 (Homo sapiens, UniProt P34972); assay: Binding affinity to human CB2 receptor
[6] = Aqueous solubility of the compound at pH 7.4; type: physicochemical
[7] = Apparent permeability across human Caco2 cells; type: ADME, cell-based; conditions: Caco-2
[8] = Ratio of drug uptake in brain to plasma of Sprague-Dawley rat at 1 mg/kg, sc; type: ADME, organism-based; parameters: dose 1 mg/kg, route subcutaneous; conditions: read-out: BPR
[9] = Metabolic stability in rat liver microsomes; type: ADME, Microsome; conditions: read-out: Stability
Cannabinoid receptor 1 [10] = biological target: T1, Cannabinoid receptor 1; assay: Partial agonist activity at human CB1 receptor expressed in HEK293 EBNA cells by [35S]GTPgamma binding assay; type: functional, cell-based
Outline: (§1)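 Membranes from HEK293 EBNA cells stably transfected with cloned human CB1; agonism read out as [35S]GTPγS binding, EC50 determined; Emax expressed relative to Win55,212-2 as reference agonist. Mean of at least 2 independent measurements.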

Cannabinoid receptor 1 [11] = biological target: T1, Cannabinoid receptor 1; assay: Partial agonist activity at human CB1 receptor expressed in HEK293 EBNA cells by [35S]GTPgamma binding assay relative to Win55,212-2; type: functional, cell-based; outline: as §1
Cannabinoid receptor 1 [12] = biological target: Cannabinoid receptor 1 (Rattus norvegicus, UniProt P20272); assay: Agonist activity at CB1 receptor in rat brain tissue; type: functional, tissue-based
[13] = biological target: Cannabinoid receptor 1 (Rattus norvegicus) (UniProt P20272); assay: Agonist activity at CB1 receptor in rat brain tissue relative to control; type: functional, tissue-based
Chain of Cannabinoid receptor 1 (Rattus norvegicus) (P20272 whole entry): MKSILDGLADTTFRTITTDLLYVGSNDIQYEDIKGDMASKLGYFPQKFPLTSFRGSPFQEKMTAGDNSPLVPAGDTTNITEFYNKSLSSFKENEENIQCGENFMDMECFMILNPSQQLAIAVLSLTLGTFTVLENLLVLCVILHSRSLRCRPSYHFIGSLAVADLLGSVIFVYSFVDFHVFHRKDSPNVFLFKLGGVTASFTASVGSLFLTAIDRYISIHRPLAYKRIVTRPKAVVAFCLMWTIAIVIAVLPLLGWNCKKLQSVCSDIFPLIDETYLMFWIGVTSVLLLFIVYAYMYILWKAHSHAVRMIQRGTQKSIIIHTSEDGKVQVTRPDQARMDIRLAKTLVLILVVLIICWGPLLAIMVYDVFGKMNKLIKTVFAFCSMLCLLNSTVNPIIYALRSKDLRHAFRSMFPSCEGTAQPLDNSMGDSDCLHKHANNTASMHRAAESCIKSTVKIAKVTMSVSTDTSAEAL

T1 sequence (P21554 whole entry): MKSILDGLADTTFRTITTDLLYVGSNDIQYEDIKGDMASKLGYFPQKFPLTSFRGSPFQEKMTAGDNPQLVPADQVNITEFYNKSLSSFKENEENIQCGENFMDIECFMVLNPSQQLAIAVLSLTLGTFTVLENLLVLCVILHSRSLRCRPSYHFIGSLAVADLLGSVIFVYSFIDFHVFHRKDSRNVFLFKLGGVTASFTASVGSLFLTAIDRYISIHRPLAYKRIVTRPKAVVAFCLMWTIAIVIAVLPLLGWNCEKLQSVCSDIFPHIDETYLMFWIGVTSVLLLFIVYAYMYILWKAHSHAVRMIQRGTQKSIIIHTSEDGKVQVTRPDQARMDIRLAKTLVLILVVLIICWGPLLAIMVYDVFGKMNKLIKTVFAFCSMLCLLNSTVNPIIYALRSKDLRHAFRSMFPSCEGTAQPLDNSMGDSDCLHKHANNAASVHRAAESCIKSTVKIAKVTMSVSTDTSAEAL
Chain of Cannabinoid receptor 2 (P34972 whole entry): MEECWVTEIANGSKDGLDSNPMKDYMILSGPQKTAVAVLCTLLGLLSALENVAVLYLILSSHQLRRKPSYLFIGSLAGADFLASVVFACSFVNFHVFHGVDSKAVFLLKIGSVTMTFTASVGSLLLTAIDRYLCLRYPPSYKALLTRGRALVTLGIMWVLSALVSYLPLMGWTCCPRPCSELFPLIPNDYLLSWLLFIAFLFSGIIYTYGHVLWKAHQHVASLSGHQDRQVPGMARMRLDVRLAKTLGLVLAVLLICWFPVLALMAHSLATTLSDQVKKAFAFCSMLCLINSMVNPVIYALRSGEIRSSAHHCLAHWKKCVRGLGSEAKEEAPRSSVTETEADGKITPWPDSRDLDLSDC
Chain of Voltage-gated inwardly rectifying potassium channel KCNH2 (Q12809 whole entry): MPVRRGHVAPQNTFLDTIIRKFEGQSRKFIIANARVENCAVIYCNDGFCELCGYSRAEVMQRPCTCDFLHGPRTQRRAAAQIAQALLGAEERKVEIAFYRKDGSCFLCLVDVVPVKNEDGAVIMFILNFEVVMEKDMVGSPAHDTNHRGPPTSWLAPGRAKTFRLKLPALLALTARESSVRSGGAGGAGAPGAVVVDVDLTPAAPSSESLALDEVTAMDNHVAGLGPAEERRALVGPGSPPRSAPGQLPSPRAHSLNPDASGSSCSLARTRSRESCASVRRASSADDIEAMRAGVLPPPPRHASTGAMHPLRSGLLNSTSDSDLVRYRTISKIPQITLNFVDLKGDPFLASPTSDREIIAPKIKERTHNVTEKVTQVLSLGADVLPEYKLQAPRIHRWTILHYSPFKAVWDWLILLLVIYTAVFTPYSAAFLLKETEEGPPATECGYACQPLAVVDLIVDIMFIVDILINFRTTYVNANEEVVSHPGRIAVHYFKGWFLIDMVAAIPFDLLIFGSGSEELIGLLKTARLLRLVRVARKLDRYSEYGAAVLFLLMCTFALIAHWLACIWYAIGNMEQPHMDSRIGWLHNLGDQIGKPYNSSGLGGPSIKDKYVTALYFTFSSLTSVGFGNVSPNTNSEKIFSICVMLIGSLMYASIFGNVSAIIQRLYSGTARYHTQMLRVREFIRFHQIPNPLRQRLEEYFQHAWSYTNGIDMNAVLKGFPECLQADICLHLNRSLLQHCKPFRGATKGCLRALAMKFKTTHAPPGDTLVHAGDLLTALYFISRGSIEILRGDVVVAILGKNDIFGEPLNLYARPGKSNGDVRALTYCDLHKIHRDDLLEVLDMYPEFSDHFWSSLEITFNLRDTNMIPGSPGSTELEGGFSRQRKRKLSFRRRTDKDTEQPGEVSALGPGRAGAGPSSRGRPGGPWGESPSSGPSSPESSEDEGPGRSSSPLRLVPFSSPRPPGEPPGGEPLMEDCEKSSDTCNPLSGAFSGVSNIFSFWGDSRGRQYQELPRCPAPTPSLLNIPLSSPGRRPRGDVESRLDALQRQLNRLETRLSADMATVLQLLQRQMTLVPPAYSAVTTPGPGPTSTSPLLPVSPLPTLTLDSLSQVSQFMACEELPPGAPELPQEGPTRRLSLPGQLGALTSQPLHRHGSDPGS
Chain of Cannabinoid receptor 1 (Rattus norvegicus, UniProt P20272) (P20272 whole entry): as the sequence (P20272 whole entry) above

| Structure (SMILES) | Ki (Cannabinoid receptor 1 [1]) [nM] | EC50 (Cannabinoid receptor 1 [2]) [nM] | other results |
| --- | --- | --- | --- |
| C=CCn1c2c(c3cc(C(=O)N4CCC(C)CC4)ccc31)CN(C1CCCC1)CC2 | 9 | 33 | microsomal CLint [3]: 93 µL/min/mg |
| C=CCn1c2c(c3cc(C(=O)N4CCC(C)CC4)ccc31)CN(C1CCOCC1)CC2 |  | 60 | microsomal CLint [3]: 42 µL/min/mg |
| CCOc1ccc(Cn2c3c(c4cc(C(=O)N5CCC(C)CC5)ccc42)CN(C2CCOCC2)CC3)cc1 | 51 | 53 |  |
| CCCS(=O)(=O)n1c2c(c3cc(C(=O)N4CCC(C)CC4)ccc31)CN(C1CCOCC1)CC2 | 115 | 129 | IC50 [4]: 2 µM; pKa [5]: 7.3 |
| C=CCn1c2c(c3cc(C(=O)N4CCC(C)CC4)ccc31)CN(Cc1ccncc1)CC2 |  | 1360 | microsomal CLint [3]: > 300 µL/min/mg |
| CCCn1c2c(c3cc(C(=O)N4CCC(C)CC4)ccc31)CN(C1CCCC1)CC2 | 15 | 45 |  |
| CC1CCN(C(=O)c2ccc3c(c2)c2c(n3S(=O)(=O)N(C)C)CCN(C3CCOCC3)C2)CC1 | 110 | 71 |  |
| C=CCn1c2c(c3cc(C(=O)N4CCC(C)CC4)ccc31)CN(C1CCSC1)CC2 (stereo not given) |  | 5 | microsomal CLint [3]: > 300 µL/min/mg |
| CC1CCN(C(=O)c2ccc3c(c2)c2c(n3C(=O)N(C)C)CCN(C3CCOCC3)C2)CC1 | 2380 |  |  |
| CC1CCN(C(=O)c2ccc3c(c2)c2c(n3S(=O)(=O)n3ccnc3)CCN(C3CCOCC3)C2)CC1 | 592 |  |  |
| C=CCn1c2c(c3cc(C(=O)N4CCC(C)CC4)ccc31)CN(Cc1ccccn1)CC2 |  | 5420 |  |
| CCCS(=O)(=O)n1c2c(c3cc(C(=O)N4CCC(C)CC4)ccc31)CN(C1CCOC1)CC2 (stereo not given) | 320 |  | pKa [5]: 5.8 |
| Cn1c2c(c3cc(C(=O)N4CCCCC4)ccc31)CN(C1CCOCC1)CC2 | 226 |  | IC50 [4]: 18 µM |
| CC1CCN(C(=O)c2ccc3c(c2)c2c(n3S(C)(=O)=O)CCN(C3CCCC3)C2)CC1 | 36 | 50 |  |
| CCOc1ccc(Cc2nc3cc(N(C)S(=O)(=O)c4cccs4)ccc3n2CC2CCCCC2)nc1 | 3 | 6 | Ki (Cannabinoid receptor 2): 0.56 nM; solubility [6]: < 10 µg/mL; Papp [7]: 0.6 ×10⁻⁶ cm/s; Kp [8]: 0.07; microsomal CLint [3]: > 300 µL/min/mg; microsomal CLint [9]: > 300 µL/min/mg |
| CCCCCOc1ccc(C(=O)c2cccc3ccccc23)c2ccccc12 |  |  | Ki (Cannabinoid receptor 2): 19 nM; solubility [6]: < 10 µg/mL; Kp [8]: 0.04 |
| CC1CCN(C(=O)c2ccc3c(c2)c2c(n3S(=O)(=O)c3ccccc3)CCN(C3CCOCC3)C2)CC1 | 31 | 59 |  |
| CCCC(=O)n1c2c(c3cc(C(=O)N4CCC(C)CC4)ccc31)CN(C1CCOCC1)CC2 | 102 |  | EC50 (Cannabinoid receptor 1 [10]): 117 nM; Emax (Cannabinoid receptor 1 [11]): 17% |
| C=CCn1c2c(c3cc(C(=O)N4CCC(C)CC4)ccc31)CN(CC1CC1)CC2 | 143 | 768 | Ki (Cannabinoid receptor 2): 14 nM; EC50 (Cannabinoid receptor 1 [12]): 1440 nM; Emax [13]: 47%; solubility [6]: 3300 µg/mL (≈ 8430 µM); Papp [7]: 3 ×10⁻⁶ cm/s; Kp [8]: 0.74; microsomal CLint [3]: 66 µL/min/mg; microsomal CLint [9]: > 300 µL/min/mg |

| Structure (SMILES) | Ki (Cannabinoid receptor 1 [1]) [nM] | EC50 (Cannabinoid receptor 1 [2]) [nM] | other results |
| --- | --- | --- | --- |
| CCCn1c2c(c3cc(C(=O)N4CCC(C)CC4)ccc31)CN(C1CCOCC1)CC2 | 58 | 103 |  |
| CC1CCN(C(=O)c2ccc3c(c2)c2c(n3S(=O)(=O)C(C)C)CCN(C3CCOCC3)C2)CC1 | 170 | 150 |  |
| CCS(=O)(=O)n1c2c(c3cc(C(=O)N4CCC(C)CC4)ccc31)CN(C1CCCC1)CC2 | 17 | 11 |  |
| CC1CCN(C(=O)c2ccc3c(c2)c2c(n3C)CCN(C3CCOCC3)C2)CC1 | 76 |  | IC50 [4]: 2.6 µM |
| C=CCn1c2c(c3cc(C(=O)N4CCC(C)CC4)ccc31)CN(Cc1cccnc1)CC2 |  | > 14000 | microsomal CLint [3]: > 300 µL/min/mg |
| CCCCCc1cc(O)c2c(c1)OC(C)(C)[C@@H]1CCC(C)=C[C@@H]21 [DRONABINOL] |  |  | solubility [6]: < 10 µg/mL; Kp [8]: 1 |
| CCn1c2c(c3cc(C(=O)N4CCC(C)CC4)ccc31)CN(C1CCCC1)CC2 | 34 | 63 |  |
| C=CCn1c2c(c3cc(C(=O)N4CCC(C)CC4)ccc31)CN(Cc1ccccc1)CC2 |  | 103 | microsomal CLint [3]: > 300 µL/min/mg |
| C=CCn1c2c(c3cc(C(=O)N4CCC(C)CC4)ccc31)CN(CC1CCCC1)CC2 |  | 115 | microsomal CLint [3]: > 300 µL/min/mg |
| CC1CCN(C(=O)c2ccc3[nH]c4c(c3c2)CN(C2CCCC2)CC4)CC1 | 264 | 4250 |  |
| CCCS(=O)(=O)n1c2c(c3cc(C(=O)N4CCC(C)CC4)ccc31)CN(C1CCCC1)CC2 | 22 | 22 |  |
| C=CCn1c2c(c3cc(C(=O)N4CCC(C)CC4)ccc31)CN(C1CCCCC1)CC2 | 56 | 60 | microsomal CLint [3]: 135 µL/min/mg |
| CC1CCN(C(=O)c2ccc3c(c2)c2c(n3S(C)(=O)=O)CCN(C3CCOCC3)C2)CC1 | 239 | 473 |  |
| CCCCCCC(C)(C)c1cc(O)c2c(c1)OC(C)(C)[C@@H]1CC=C(C(=O)O)C[C@@H]21 [LENABASUM] |  |  | Kp [8]: 0.3 |
| CC1CCN(C(=O)c2ccc3c(c2)c2c(n3S(=O)(=O)N(C)C)CCN(C3CCCC3)C2)CC1 | 22 | 26 |  |
| CC1CCN(C(=O)c2ccc3c(c2)c2c(n3C)CCN(C3CCCC3)C2)CC1 | 32 | 77 |  |
| CCS(=O)(=O)n1c2c(c3cc(C(=O)N4CCC(C)CC4)ccc31)CN(C1CCOC1)CC2 (stereo not given) | 197 |  | IC50 [4]: 25 µM; pKa [5]: 5.9 |
| CCNS(=O)(=O)n1c2c(c3cc(C(=O)N4CCC(C)CC4)ccc31)CN(C1CCOCC1)CC2 | 424 |  |  |
